Assay [1] deals with Mycobacterium tuberculosis. Briefly: Antimycobacterial activity against Mycobacterium tuberculosis H37Rv ATCC 27294 by microplate Alamar blue assay. Type of assay: functional. The method in brief: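 Strain (H37Rv or ATCC single-drug-resistant isolates) grown to late log phase in 7H9 with 0.2% glycerol, 0.05% Tween80, 10% OADC. Cells washed into PBS, passed through 8 μm filter, frozen; CFU titred on 7H11 agar. MABA MIC is the lowest concentration giving ≥90% growth inhibition versus untreated controls.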

Assay [2] concerns Mycobacteroides abscessus. Nature of the assay: Antimycobacterial activity against Mycobacterium abscessus ATCC 19977 at 100 ug/ml after 7 days by microplate Alamar blue assay. Type of assay: functional. Background: Alamar Blue is a resazurin reagent that responds to reducing activity.
The test system of assay [3] is Mycobacterium kansasii. Briefly: Antimycobacterial activity against Mycobacterium kansasii ATCC 12478 at 100 ug/ml after 7 days by microplate Alamar blue assay. Type of assay: functional. In a few lines: (§1)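 MABA in 7H12 (M. abscessus, M. bovis BCG) or 7H9 (others). Pre-dye incubation: M. abscessus 37 °C 3 days; BCG 37 °C 7 days; M. chelonae 30 °C 3 days; M. marinum 30 °C 5 days; M. avium and M. kansasii 37 °C 6 days. Then 20% Tween80 plus Alamar blue added: 4 h (abscessus), 6 days (chelonae), 1 day (others). Tested at 100 μg/mL.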

Assay [4] has as its system Mycobacterium tuberculosis. Briefly: Antimycobacterial activity against Mycobacterium tuberculosis H37Rv ATCC 27294 incubated for 10 days under low oxygen condition followed by normoxic environment for 28 hrs by low oxygen recovery assay. Type of assay: functional. In a few lines:
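Luciferase (luxAB) reporter strain adapted to low oxygen in a fermenter. Exposed to samples for 10 days at 37 °C under hypoxia, then 28 h normoxic at 37 °C. Luminescence read; MIC is the lowest concentration cutting luminescence by ≥90% versus untreated cultures.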

Another assay concerns Acinetobacter baumannii. Nature of the assay: Antibacterial activity against Acinetobacter baumannii at 100 ug/ml by broth microdilution method. Type of assay: functional, organism-based. In general terms: Broth dilution looks for growth in wells or tubes with falling amounts of substance.
The next assay has as its system Candida albicans. Nature of the assay: Antifungal activity against Candida albicans ATCC 90028 at 100 ug/ml by broth microdilution method. Type of assay: functional, organism-based. The method in brief: (§2)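 Broth microdilution per NCCLS guidelines; growth read spectrophotometrically at 570 nm, except S. pneumoniae at 490 nm, which was tested with 2% HBL supplement. Compounds tested up to 100 μg/mL.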

The test system of the next assay is Pseudomonas aeruginosa. Briefly: Antibacterial activity against Pseudomonas aeruginosa ATCC 27853 at 100 ug/ml by broth microdilution method. Type of assay: functional, organism-based. In a few lines: as §2
The subject of another assay is Mycobacterium avium. Briefly: Antimycobacterial activity against Mycobacterium avium ATCC 15769 at 100 ug/ml after 7 days by microplate Alamar blue assay. Type of assay: functional, organism-based. In a few lines:
as §1

Assay [5] has as its system Mycolicibacterium smegmatis. Briefly: Antimycobacterial activity against Mycobacterium smegmatis MC2 155 at 100 ug/ml after 3 days by microplate Alamar blue assay. Type of assay: functional, organism-based. Particulars: str. MC2 155. The method in brief:
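MABA: 37 °C for 3 days, then Tween80 (20%) and Alamar blue added, 4 h further incubation; fluorescence read-out. Tested at 100 μg/mL.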

A further assay deals with Staphylococcus aureus. Nature of the assay: Antibacterial activity against Staphylococcus aureus ATCC 29213 at 100 ug/ml by broth microdilution method. Type of assay: functional, organism-based. The method in brief: as §2
In another assay the test system is Escherichia coli. Briefly: Antibacterial activity against Escherichia coli ATCC 25922 at 100 ug/ml by broth microdilution method. Type of assay: functional, organism-based. In a few lines: as §2
In another assay the test system is Mycobacteroides chelonae. Nature of the assay: Antimycobacterial activity against Mycobacterium chelonae ATCC 35752 at 100 ug/ml after 9 days by microplate Alamar blue assay. Type of assay: functional, organism-based. In a few lines: as §1
For the next assay, the system named is Vero. Nature of the assay: Cytotoxicity against african green monkey Vero cells after 72 hrs by MTS-PMS assay. Type of assay: cell-based. Particulars: Chlorocebus sabaeus. The method in brief: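 Vero cells in EMEM with 10% FBS at 37 °C, 5% CO2, diluted to 10^6 cells/mL. Exposed to 2-fold serial dilutions for 72 h at 37 °C.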
A general note: Tetrazolium assays rely on reduction of a dye to a coloured formazan, in cell work by metabolically active cells.

The nature of assay [6]: Selectivity index, ratio of IC50 for african green monkey Vero cells to MIC90 for Mycobacterium tuberculosis H37Rv ATCC 27294 by microplate Alamar blue assay. Type of assay: functional.
For assay [7], the system named is Mycobacterium marinum. Nature of the assay: Antimycobacterial activity against Mycobacterium marinum ATCC 927 at 100 ug/ml after 6 days by microplate Alamar blue assay. Type of assay: functional, organism-based. The method in brief:
as §1

The test system of a further assay is Streptococcus pneumoniae. Briefly: Antibacterial activity against Streptococcus pneumoniae at 100 ug/ml. Type of assay: functional, organism-based. The method in brief: as §2
The next assay deals with Enterococcus faecalis. Nature of the assay: Antibacterial activity against Enterococcus faecalis ATCC 29212 at 100 ug/ml by broth microdilution method. Type of assay: functional, organism-based. In a few lines:
as §2

For assay [8], the system named is Mycobacterium marinum. Nature of the assay: Antimycobacterial activity against Mycobacterium marinum ATCC 927 after 6 days by microplate Alamar blue assay. Type of assay: functional. Conditions: ATCC 927, 144 h.
For assay [9], the system named is Mycobacterium kansasii. Nature of the assay: Antimycobacterial activity against Mycobacterium kansasii ATCC 12478 after 7 days by microplate Alamar blue assay. Type of assay: functional. Conditions: ATCC 12478, 168 h. In a few lines:
as §1

Molecules are shown by their SMILES. In brackets after ≈: the same amount, converted by molar mass. Activity calls are given as the source filed them. No cut-off for these calls is given here.

In general, MIC90 refers to an inhibitory concentration at the 90% level, which refers to growth in some studies and to a panel of isolates in others. Usually IC50 stands for the point on the concentration scale where inhibition reaches its midpoint. Take `CCOC(=O)c1c(-c2ccccc2)c2ccc(Cl)cc2oc1=O`: the MIC90 in assay [1] was 35.9 mg/L (≈ 109 µM); in [4] it was 23.2 mg/L (≈ 70.6 µM). For the same molecule, the outcome (in assay [2]; in the assay on Mycobacterium kansasii [3]; in the assay on Acinetobacter baumannii; in the assay with Candida albicans; in the assay on Pseudomonas aeruginosa; with Mycobacterium avium) was inactive. In addition, the outcome (in assay [5]; in the assay on Staphylococcus aureus; in the assay on Escherichia coli; in the assay with Mycobacteroides chelonae; in the assay on Mycobacterium marinum [7]; with Streptococcus pneumoniae) was inactive. Also, the outcome in the assay on Enterococcus faecalis was inactive. In addition, the IC50 with Vero amounted to 39.4 mg/L (≈ 120 µM). In addition, the “Selectivity Index” value in assay [6] is given as 1.1.

In the case of `CCOC(=O)c1c(-c2ccccc2)c2cc(Cl)ccc2oc1=O`, the MIC90 was determined as 97.1 mg/L (≈ 295 µM) in the assay with Mycobacterium marinum [8], 44.7 mg/L (≈ 136 µM) in [1] and 37.1 mg/L (≈ 113 µM) in assay [4]. In addition, the result (in assay [2]; in the assay on Mycobacterium kansasii [3]; in the assay on Acinetobacter baumannii; in the assay with Candida albicans; with Pseudomonas aeruginosa; in the assay on Mycobacterium avium) was inactive. For the same molecule, the result (in [5]; in the assay with Staphylococcus aureus; in the assay on Escherichia coli; in the assay on Mycobacteroides chelonae; in the assay with Streptococcus pneumoniae; in the assay on Enterococcus faecalis) was inactive. In assay [6], the “Selectivity Index” value is 0.82.

As to `NC[C@H]1O[C@H](O[C@H]2[C@H](O)[C@@H](O[C@H]3O[C@H](CO)[C@@H](O)[C@H](N)[C@H]3O)[C@H](N)C[C@@H]2N)[C@H](O)[C@@H](O)[C@@H]1O` [KANAMYCIN], in assay [1], the MIC90 was determined as 0.65 mg/L (≈ 1.34 µM). The same molecule returned a half-maximal inhibitory concentration (IC50) in the assay on Vero of over 100 mg/L. For the same molecule, in assay [6], the “Selectivity Index” value is on record as over 154.

On to `O=c1cc(-c2ccccc2)c2ccc(Cl)cc2o1`, for which the MIC90 in [1] came to 23.9 mg/L (≈ 93.1 µM); in the assay with Mycobacterium kansasii [9], 49.3 mg/L (≈ 192 µM); in [4], 21.9 mg/L (≈ 85.3 µM). Moreover, the result (in assay [2]; in the assay with Acinetobacter baumannii; in the assay on Candida albicans; in the assay with Pseudomonas aeruginosa; with Mycobacterium avium; in [5]) was inactive. For the same molecule, the result with Staphylococcus aureus, with Escherichia coli, in the assay on Mycobacteroides chelonae, with Mycobacterium marinum [7], in the assay with Streptococcus pneumoniae and in the assay on Enterococcus faecalis was inactive. In addition, the IC50 in the assay on Vero stood at 30.4 mg/L (≈ 118 µM). The “Selectivity Index” value in assay [6] was found to be 1.27.

Consider `CN[C@@H]1[C@H](O[C@H]2[C@H](O[C@H]3[C@H](O)[C@@H](O)[C@H](N=C(N)N)[C@@H](O)[C@@H]3N=C(N)N)O[C@@H](C)[C@]2(O)C=O)O[C@@H](CO)[C@H](O)[C@H]1O` [STREPTOMYCIN], for which the MIC90 amounted to 0.12 mg/L (≈ 0.206 µM) in [1] and 1.07 mg/L (≈ 1.84 µM) in assay [4]. Also, the IC50 in the assay with Vero was over 100 mg/L. Besides, the “Selectivity Index” value in [6] was over 833.

`NNC(=O)c1ccncc1` [ISONIAZID] gave an MIC90 in assay [1] of 0.03 mg/L (≈ 0.219 µM). In addition, the concentration for half-maximal inhibition (IC50) in the assay on Vero was over 100 mg/L.

Regarding `CO[C@H]1/C=C/O[C@@]2(C)Oc3c(C)c(O)c4c(O)c(c(/C=N/N5CCN(C)CC5)c(O)c4c3C2=O)NC(=O)/C(C)=C\C=C\[C@H](C)[C@H](O)[C@@H](C)[C@@H](O)[C@@H](C)[C@H](OC(C)=O)[C@@H]1C` [RIFAMPIN], the results for the MIC90 in assay [1] and in assay [4] were 0.08 mg/L (≈ 0.0972 µM) and under 0.05 mg/L, respectively. This molecule also returned an IC50 in the assay on Vero of over 100 mg/L.

In assay [1], `O=c1cc(-c2ccccc2)c2cc(Cl)ccc2o1` yielded an MIC90 of over 100 mg/L. Besides, the result (in assay [2]; in the assay on Mycobacterium kansasii [3]; in the assay on Acinetobacter baumannii; in the assay on Candida albicans; in the assay with Pseudomonas aeruginosa; in the assay with Mycobacterium avium) was inactive. Further, the result (in [5]; in the assay with Staphylococcus aureus; in the assay with Escherichia coli; in the assay on Mycobacteroides chelonae; in the assay with Mycobacterium marinum [7]; with Streptococcus pneumoniae) was inactive. In addition, in the assay on Enterococcus faecalis, the result was inactive. The molecule also came in with an IC50 in the assay with Vero of over 100 mg/L.

On to `O=[N+]([O-])c1cn2c(n1)OC[C@@H](OCc1ccc(OC(F)(F)F)cc1)C2` [PRETOMANID], for which the MIC90 was found to be 0.02 mg/L (≈ 0.0557 µM) in assay [1] and 0.25 mg/L (≈ 0.696 µM) in assay [4]. Besides, in the assay on Vero, the IC50 is over 100 mg/L. Also, the “Selectivity Index” value in assay [6] is listed as over 5000.

`N[C@@H]1CONC1=O` [CYCLOSERINE] yielded an MIC90 in [1] of 6.02 mg/L (≈ 59 µM). In addition, the IC50 in the assay on Vero is over 100 mg/L. Further, the “Selectivity Index” value in assay [6] is over 17.

(Values after ChEMBL document CHEMBL2429835.)
